Measured values as given in ChEMBL document CHEMBL1132199, “Carboxy-substituted cinnamides: a novel series of potent, orally active LTB4 receptor antagonists” (J Med Chem, 1999).

Key:
Leukotriene B4 receptor [1] = biological target: T1, Leukotriene B4 receptor (Homo sapiens, UniProt Q9NPC1+Q15722); assay: In vitro leukotriene B4 receptor binding potency determined by displacement of [3H]- LTB4 from human neutrophils (PMNs)
How it was run: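 Intact human neutrophils from citrated venous blood (HESPAN sedimentation, Ficoll-Paque, hypotonic lysis), 3 × 10⁶ cells in HBSS with 0.5 nM [³H]LTB₄ and compound, 20 min at 0 °C. Bound label collected by filtration, filters washed with ice-cold HBSS, then scintillation-counted. Nonspecific binding taken with 300 nM LTB₄. Compound stocks 10 mM in DMSO, final DMSO 0.35%.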

Leukotriene B4 receptor [2] = biological target: T1, Leukotriene B4 receptor; assay: LTB4 receptor antagonistic activity as inhibition of LTB4-induced [Ca2+] release from human PMNs; assay type: functional
How it was run: (§1)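 Human neutrophils from citrated venous blood (HESPAN sedimentation, centrifugal elutriation) loaded with 0.2 μM Fura-2 AM for 30 min at 37 °C, then held at 2 × 10⁶ cells/mL. Ca²⁺ and Mg²⁺ added back at 37 °C; compound given 40 s before 1 nM LTB₄; fluorescence change followed. Ki = IC50/(1 + [LTB₄]/EC50 of LTB₄). Final DMSO 0.35%.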

Mus musculus [3] = assay: Inhibition of Arachidonic acid (AA)-induced ear edema was determined at dosing of 0.5 hr challenge; expressed as myeloperoxide activity (MPO) at 0.1 mg/kg; 21/15; assay type: functional
Mus musculus [4] = assay: Inhibition of Arachidonic acid (AA)-induced ear edema was determined at dosing of 0.5 hr challenge; expressed as myeloperoxide activity (MPO) at 1 mg/kg; 24/24; assay type: functional
Mus musculus [5] = assay: Inhibition of Arachidonic acid (AA)-induced ear edema was determined at dosing of 0.5 h challenge; expressed as myeloperoxide activity (MPO) at 3 mg/kg; 39/58; assay type: functional
Mus musculus [6] = assay: Inhibition of Arachidonic acid (AA)-induced ear edema was determined at dosing of 17 hr challenge; expressed as myeloperoxide activity (MPO) at 10 mg/kg; 40/55; assay type: functional
Mus musculus [7] = assay: Inhibition of Arachidonic acid (AA)-induced ear edema was determined at dosing of 17 hr challenge; expressed as myeloperoxide activity (MPO) at 3 mg/kg; 25/12; assay type: functional
Mus musculus [8] = assay: Inhibition of Arachidonic acid (AA)-induced ear edema was determined at dosing of 17 hr challenge; expressed as myeloperoxide activity (MPO) at 10 mg/kg; 1/1; assay type: functional
Mus musculus [9] = assay: Inhibition of Arachidonic acid (AA)-induced ear edema was determined at dosing of 17 hr challenge; expressed as myeloperoxide activity (MPO) at 10 mg/kg; 27/0; assay type: functional
Mus musculus [10] = assay: Inhibition of Arachidonic acid (AA)-induced ear edema was determined at dosing of 0.5 h challenge; expressed as myeloperoxide activity (MPO) at 1 mg/kg; 32/38; assay type: functional
Mus musculus [11] = assay: Inhibition of Arachidonic acid (AA)-induced ear edema was determined at dosing of 0.5 hr challenge; expressed as myeloperoxide activity (MPO) at 3 mg/kg; 45/53; assay type: functional
Mus musculus [12] = assay: Inhibition of Arachidonic acid (AA)-induced ear edema was determined at dosing of 17 hr challenge; expressed as myeloperoxide activity (MPO) at 10 mg/kg; 59/67; assay type: functional
Mus musculus [13] = assay: Inhibition of Arachidonic acid (AA)-induced ear edema was determined at dosing of 17 hr challenge; expressed as myeloperoxide activity (MPO) at 3 mg/kg; 44/53; assay type: functional
Mus musculus [14] = assay: Inhibition of Arachidonic acid (AA)-induced ear edema was determined at dosing of 17 hr challenge; expressed as myeloperoxide activity (MPO) at 10 mg/kg; 46/54; assay type: functional
Mus musculus [15] = assay: Inhibition of Arachidonic acid (AA)-induced ear edema was determined at dosing of 0.5 hr challenge; expressed as myeloperoxide activity (MPO) at 3 mg/kg; 52/58; assay type: functional
Mus musculus [16] = assay: Inhibition of Arachidonic acid (AA)-induced ear edema was determined at dosing of 0.5 hr challenge; expressed as myeloperoxide activity (MPO) at 1 mg/kg; 26/32; assay type: functional
Mus musculus [17] = assay: Inhibition of Arachidonic acid (AA)-induced ear edema was determined at dosing of 17 hr challenge; expressed as myeloperoxide activity (MPO) at 3 mg/kg; 34/15; assay type: functional
Mus musculus [18] = assay: Inhibition of Arachidonic acid (AA)-induced ear edema was determined at dosing of 17 hr challenge; expressed as myeloperoxide activity (MPO) at 10 mg/kg; 0/0; assay type: functional
Mus musculus [19] = assay: Inhibition of Arachidonic acid (AA)-induced ear edema was determined at dosing of 0.5 hr challenge; expressed as myeloperoxide activity (MPO) at 1 mg/kg; 50/67; assay type: functional
Mus musculus [20] = assay: Inhibition of Arachidonic acid (AA)-induced ear edema was determined at dosing of 0.5 hr challenge; expressed as myeloperoxide activity (MPO) at 3 mg/kg; 56/71; assay type: functional
Mus musculus [21] = assay: Inhibition of Arachidonic acid (AA)-induced ear edema was determined at dosing of 0.5 hr challenge; expressed as myeloperoxide activity (MPO) at 0.1 mg/kg; 41/49; assay type: functional
Mus musculus [22] = assay: Inhibition of Arachidonic acid (AA)-induced ear edema was determined at dosing of 17 hr challenge; expressed as myeloperoxide activity (MPO) at 10 mg/kg; 27/31; assay type: functional
Mus musculus [23] = assay: Inhibition of Arachidonic acid (AA)-induced ear edema was determined at dosing of 0.5 hr AA challenge; expressed as myeloperoxide activity (MPO) at 1 mg/kg; 14/0; assay type: functional
Mus musculus [24] = assay: Inhibition of Arachidonic acid (AA)-induced ear edema was determined at dosing of) 17 hr challenge; expressed as myeloperoxide activity (MPO) at 10 mg/kg; 33/2; assay type: functional
Mus musculus [25] = assay: Inhibition of Arachidonic acid (AA)-induced ear edema was determined at dosing of 17 hr challenge; expressed as myeloperoxide activity (MPO) at 10 mg/kg; 19/30; assay type: functional
[26] = biological target: Leukotriene B4 receptor 1 (Homo sapiens, UniProt Q15722); assay: Leukotriene B4 receptor antagonistic activity was measured by the inhibition of LTB4 induced [Ca2+] release from human PMNs; assay type: functional; how it was run: as §1
Sequence of Leukotriene B4 receptor 1 (Q15722 whole entry): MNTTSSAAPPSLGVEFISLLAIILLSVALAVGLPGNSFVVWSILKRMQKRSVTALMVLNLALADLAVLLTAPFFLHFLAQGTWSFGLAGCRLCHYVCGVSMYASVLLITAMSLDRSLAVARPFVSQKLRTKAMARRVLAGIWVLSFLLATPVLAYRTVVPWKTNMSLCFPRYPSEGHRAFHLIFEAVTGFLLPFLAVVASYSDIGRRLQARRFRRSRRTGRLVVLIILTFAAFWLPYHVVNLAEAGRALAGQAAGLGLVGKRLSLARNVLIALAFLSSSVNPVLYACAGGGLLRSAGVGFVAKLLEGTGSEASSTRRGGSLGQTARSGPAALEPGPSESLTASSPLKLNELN

Mus musculus [27] = assay: Inhibition of Arachidonic acid (AA)-induced ear edema was determined at dosing of 0.5 h challenge; expressed as myeloperoxide activity (MPO) at 1 mg/kg; 41/41; assay type: functional
Mus musculus [28] = assay: Inhibition of Arachidonic acid (AA)-induced ear edema was determined at dosing of 17 h challenge; expressed as myeloperoxide activity (MPO) at 10 mg/kg; 55/55; assay type: functional
Mus musculus [29] = assay: Inhibition of Arachidonic acid (AA)-induced ear edema was determined at dosing of 17 hr challenge; expressed as myeloperoxide activity (MPO) at 3 mg/kg; 29/26; assay type: functional

Row | IC50 (Leukotriene B4 receptor [1]) | Ki (Leukotriene B4 receptor [2]) | Structure (SMILES) | further results
1 | 128 nM | 81 nM | CCN(CC)C(=O)/C=C(\C)c1ccc(OC(C)c2ccccc2)c(OCCC(=O)O)c1 (stereo not drawn) | Punch weight/MPO activity (Mus musculus [3]): 21; Punch weight/MPO activity (Mus musculus [4]): <24; Punch weight/MPO activity (Mus musculus [5]): <39; Punch weight/MPO activity (Mus musculus [6]): <40; Punch weight/MPO activity (Mus musculus [7]): <25
2 | 56 nM | 7.7 nM | CCN(CC)C(=O)/C=C(\C)c1ccc(CCc2ccccc2)c(OCC(=O)O)c1 | Punch weight/MPO activity (Mus musculus [9]): 27
3 | 87 nM | 22 nM | CCN(CC)C(=O)/C=C(\C)c1ccc(OCc2c(F)cccc2F)c(CC(=O)O)c1 | Punch weight/MPO activity (Mus musculus [10]): <32; Punch weight/MPO activity (Mus musculus [11]): <45; Punch weight/MPO activity (Mus musculus [12]): <59; Punch weight/MPO activity (Mus musculus [13]): 44
4 | 56 nM | 18 nM | CCN(CC)C(=O)/C=C(\C)c1ccc(OCc2c(F)cccc2F)c(OCC(=O)O)c1 | Punch weight/MPO activity (Mus musculus [14]): <46; Punch weight/MPO activity (Mus musculus [15]): <52; Punch weight/MPO activity (Mus musculus [16]): <26; Punch weight/MPO activity (Mus musculus [17]): <34
5 | 31 nM | 14 nM | CCN(CC)C(=O)/C=C(\C)c1ccc(OCc2c(Cl)cccc2Cl)c(OCC(=O)O)c1 | Punch weight/MPO activity (Mus musculus [18]): 0
6 | 64 nM | 5.2 nM | CCN(CC)C(=O)/C=C(\C)c1ccc(OC(c2ccccc2)c2ccccc2)c(OCC(=O)O)c1 | Punch weight/MPO activity (Mus musculus [23]): 14
7 | 84 nM | 11.2 nM | CCN(CC)C(=O)/C=C(\C)c1cc(OCC(=O)O)cc(OC(C)c2ccccc2)c1 (stereo not drawn) | –
8 | 1400 nM | – | CCCN(CCC)C(=O)/C=C(\C)c1ccc(OC(C)c2ccccc2)cc1 (stereo not drawn) | –
9 | 67 nM | 16 nM | CCN(CC)C(=O)/C=C(\C)c1ccc(OCc2ccccc2Cl)c(OCC(=O)O)c1 | Punch weight/MPO activity (Mus musculus [24]): <33
10 | > 10000 nM | – | CCN(CC)C(=O)/C=C(\C)c1ccc(-c2ccccc2)cc1 | –
11 | > 10000 nM | – | CCN(CC)C(=O)/C=C(\C)c1ccc(OC(C)C)cc1 | –
12 | 182 nM | 82 nM | CCN(CC)C(=O)/C=C(\C)c1ccc(OCc2ccccc2)c(OCC(=O)O)c1 | –
13 | 2000 nM | – | CCNC(=O)/C=C(\C)c1ccc(OC(C)c2ccccc2)cc1 (stereo not drawn) | –
14 | 2225 nM | – | CCN(CC)C(=O)/C=C(\C)c1ccc(OC(C)c2ccccc2)cc1OCC(=O)O (stereo not drawn) | –
15 | 216 nM | – | CCN(CC)C(=O)/C=C(\C)c1ccc(OC(C)c2ccccc2)c(OCCCC(=O)O)c1 (stereo not drawn) | –
16 | 744 nM | – | CCN(CC)C(=O)/C=C(\C)c1ccc(OC(C)c2ccccc2)cc1 (stereo not drawn) | –
17 | 39 nM | – | CCN(CC)C(=O)/C=C(\C)c1ccc(O[C@@H](C)c2ccccc2)c(CC(=O)O)c1 | –
18 | 1100 nM | – | C/C(=C\C(=O)N(C(C)C)C(C)C)c1ccc(OC(C)c2ccccc2)cc1 (stereo not drawn) | –

Continued, compound first:

Row | Structure (SMILES) | IC50 (Leukotriene B4 receptor [1]) | Ki (Leukotriene B4 receptor [2]) | further results
19 | CCN(CC)C(=O)/C=C(\C)c1ccc(Oc2ccccc2)c(OCC(=O)O)c1 | 2400 nM | – | –
20 | CCN(CC)C(=O)CC(C)c1ccc(OC(C)c2ccccc2)cc1 (stereo not drawn) | 4300 nM | – | –
21 | CCN(CC)C(=O)/C=C(\C)c1ccc(SCc2ccccc2)c(OCC(=O)O)c1 | 34 nM | 26 nM | Punch weight/MPO activity (Mus musculus [8]): 1
22 | CCN(CC)C(=O)/C=C(\C)c1ccc(OC(C)c2ccccc2)c(C(=O)O)c1 (stereo not drawn) | 884 nM | – | –
23 | CCN(CC)C(=O)/C=C(\C)c1ccc(OC(C)c2ccccc2)c(OCC(=O)O)c1 (stereo not drawn) | 50 nM | 9.1 nM | Punch weight/MPO activity (Mus musculus [19]): <50; Punch weight/MPO activity (Mus musculus [20]): <56; Punch weight/MPO activity (Mus musculus [21]): <41; Punch weight/MPO activity (Mus musculus [22]): <27
24 | CCN(CC)C(=O)/C=C(\C)c1ccc(OC(C)c2ccccc2)c(O)c1 (stereo not drawn) | 420 nM | – | –
25 | C/C(=C\C(=O)N1CCCCC1)c1ccc(OC(C)c2ccccc2)cc1 (stereo not drawn) | 5800 nM | – | –
26 | CCN(CC)C(=O)/C=C(\C)c1ccc(OCc2ccccc2F)c(OCC(=O)O)c1 | 119 nM | 27 nM | Punch weight/MPO activity (Mus musculus [25]): <19
27 | COc1ccc(C(=O)O)cc1NC(=O)/C=C(\C)c1ccc(OC(C)c2ccccc2)cc1 (stereo not drawn) | > 10000 nM | – | –
28 | CCN(CC)C(=O)/C=C(\C)c1ccc(OCc2ccccc2)cc1 | 7900 nM | – | –
29 | CCN(CC)C(=O)/C=C(\C)c1ccc(O[C@H](C)c2ccccc2)c(CC(=O)O)c1 | 536 nM | – | –
30 | CCN(CC)C(=O)/C=C/c1ccc(OC(C)c2ccccc2)cc1 (stereo not drawn) | 1600 nM | – | –
31 | C/C(=C\C(=O)N(C)C)c1ccc(OC(C)c2ccccc2)cc1 (stereo not drawn) | 2100 nM | – | –
32 | CCN(CC)C(=O)/C=C(\C)c1ccc(OC(C)c2ccccc2)c(CCC(=O)O)c1 (stereo not drawn) | 48 nM | – | Ki [26]: 9.5 nM
33 | CCN(CC)C(=O)/C=C(\C)c1ccc(OC(C)c2ccccc2)c(CC(=O)O)c1 (stereo not drawn) | 81 nM | 9.5 nM | Punch weight/MPO activity (Mus musculus [27]): <41; Punch weight/MPO activity (Mus musculus [28]): <55; Punch weight/MPO activity (Mus musculus [29]): <29
